Reference: the EternaBench riboswitch data

Tested on: MS2 coat protein
Assay: apparent Kd, MS2 coat protein; higher = weaker binding; RNA-MaP array; FMN 200 µM where present
Procedure, shortened: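 The titrant was SNAP-549-labelled MS2 coat protein, run from 0.7 or 1.5 nM in doubling steps to 3 µM. It was applied to designs transcribed by stalled E. coli RNA polymerase on Illumina sequencing-chip clusters, without ligand first and then with constant ligand, in 100 mM Tris-HCl pH 7.5, 80 mM KCl, 4 mM MgCl2, BSA, DTT, yeast tRNA and Tween-20. The apparent Kd is the median of filtered per-cluster binding-curve fits, with green signal normalised to red-channel RNA signal and control-cluster median Fmax.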

[1] = designed as: ON switch for flavin mononucleotide, no ligand
[2] = ligand present: flavin mononucleotide, designed as: ON switch for flavin mononucleotide
[3] = designed as: OFF switch for flavin mononucleotide, no ligand
[4] = ligand present: flavin mononucleotide, designed as: OFF switch for flavin mononucleotide

Sequence | apparent Kd [1] | apparent Kd [2] | apparent Kd [3] | apparent Kd [4]
UGUCUUUGCACAGGAUAUCAUACAUGAGGAUCACCCAUGUCUAUAAAACAAUGAGAAGGGUGCGUGAUGUGGGCUGCUAUAGCG | 24.7 nM | 8.3 nM |  | 
UGUGCCUCGAGAGGAUAUAUACAUGAGGAUCACCCAUGUAACGAGGUGGAAACACCUCGAAAUGUAUAGAAGGCUCGAGGCACA |  |  | 27.7 nM | 49.6 nM
UGUGCGUUGAUCUUCGAUCGGUGUACAUGAGGAUCACCCAUGUAGGAUAUUCAAAGACGCAGAUAGGAGAAGGACAUCGGAUUA |  |  | 19.2 nM | 17.2 nM
UGUGUGUCAGGAUAUCGCGCGCGCGCGGAAAUGUGUGUGUGUGAGAAGGGACAUGAGGAUCACCCAUGUGCGCG |  |  | 115 nM | 263 nM
UGUGUGUGGCAGGAUAUUCCGGUCGUUGGUCGGGAAGAAGGGUCUACAUGAGGAUCACCCAUGUGACCGGUUGA |  |  | 27 nM | 27.5 nM
UGUGUGUGGGCAGGAUAUGCAUGAAGAUGUAUGAUGUAGUGUGAUGUAACAUGAGGAUCACCCAUGUAGAAGGGCCGGUGUGUG |  |  | 116 nM | 139 nM
UGUGUGUGUGUGAGGAUAUCGGGCCCGAAAGGGCCCGAGAAGGCACAUGAGGAUCACCCAUGUAAGCGCGCGCG |  |  | 321 nM | 108 nM
UGUUGUAUUACAGGAUAUCUAGUAGUUUUAUUUAGAGAAGGGUAUUCACAUGAGGAUCACCCAUGUAUAUACGAGGAAGUUGUG | 38.9 nM | 40 nM |  | 
UGUUGUAUUACAGGAUAUCUAUGAUUAUUAUUUAGAGAAGGGUAUUCACAUGAGGAUCACCCAUGUAUAUACGAGGAAGUUGUG | 40.7 nM | 48.7 nM |  | 
UGUUGUAUUACAGGAUAUCUAUUAUGUUUAUUUAGAGAAGGGUAUUCACAUGAGGAUCACCCAUGUAUAUACGAGGAAGUUGUG | 54.8 nM | 56.2 nM |  | 
UGUUGUUCAGGAUAUGAUGUAUAAUACAUGAGGAUCACCCAUGUAGAUCCUGAAUUAACGUCAGAAGGGAAUGUUG |  |  | 15.1 nM | 17 nM
UGUUGUUCAGGAUAUGGUGUGUUCUACAUGAGGAUCACCCAUGUGGGUCCUGGUUUGGCGUCAGAAGGGAAUGUUG |  |  | 750 nM | 746 nM
UGUUUUUAUGUAAGGAUAUGGGUUUGGUUGCGGGCUUAGAAGGUACAUGAGGAUCACCCAUGUAUUUUGUGCAU |  |  | 31.6 nM | 35.5 nM
UUAAAGGCAGGAUAUACAUUUUUUUUAUUAUCCUCAUUAUUACAUGAGGAUCACCCAUGUAGAAGGGCCAAAUU |  |  | 81.7 nM | 54.1 nM
UUAAAUCAUGUAGGAUAUGCAUGGCGAAGCUACGCAGAAGGACAUGAGGAUCACCCAUGUGCUAGCGACAGAGUACUGUUGCAA |  |  | 62.7 nM | 363 nM
UUAAAUCAUGUAGGAUAUGCAUGGCGAAGCUACGCAGAAGGACAUGAGGAUCACCCAUGUGCUAGCGACUGAGUACAGUUGCAA |  |  | 56.4 nM | 325 nM
UUAAAUCAUGUAGGAUAUGCAUGGCGAAGCUACGCAGAAGGACAUGAGGAUCACCCAUGUGCUAGCGUCUGAGUACAGAUGCAA |  |  | 39.3 nM | 259 nM
UUAAAUCAUGUAGGAUAUGCAUGGCGAAGCUACGCAGAAGGACAUGAGGAUCACCCAUGUUAAAGCUACCGAGUACGGUGGCAA |  |  | 121 nM | 193 nM
UUAAAUCAUGUAGGAUAUGCAUGGCGAAGCUACGCAGAAGGACAUGAGGAUCACCCAUGUUAUAGCUACCCAGUACGGUGGCAA |  |  | 95.5 nM | 251 nM
UUAAAUCAUGUAGGAUAUGCAUGGCGAAGCUACGCAGAAGGACAUGAGGAUCACCCAUGUUCUAGCUACCGAGUUCGGUGGCAA |  |  | 20.2 nM | 83.8 nM
UUAAAUCAUGUAGGAUAUGCAUGGCGAAGCUACGCAGAAGGACAUGAGGAUCACCCAUGUUCUGGCGUCUGAGUACAGAUGCAA |  |  | 20.3 nM | 48.8 nM
UUAAAUCGAAACAUGAGGAUCACCCAUGUGUUGUGGUUAAUAUAGGAUAUGUGUAUACUUUUAUGACAGAAGGAUGAUAAUACU | 15.5 nM | 12.6 nM |  | 
UUAAUUAAAGUGAGGAUAUCUAGAGCCUCGGCUCUAGAGAAGGCACAUGAGGAUCACCCAUGUCUCAAUUAAUU |  |  | 15.7 nM | 26.8 nM
UUAAUUAACAAGAAGGCUAACAUGAGGAUCACCCAUGUUGUACAUGGAUAUAGAGGAUAUUGCUAAUAAUUAUUUAUCAUAAUU |  |  | 25.6 nM | 19 nM
UUAAUUAAUUAAUUAUACAUGAGGAUCACCCAUGUAAGUGAUCAGGAUAUCAGCUCGUGUAGAGCUGAGAAGGGAUACAUGUAA | 194 nM | 102 nM |  | 
UUAAUUCGAAACAUGAGGAUCACCCAUGUGUUGUGGUUAAUAUAGGAUAUGAGGAUACUUUUUUGUCAGAAGGAUGAUGGUACU | 11.8 nM | 10.8 nM |  | 
UUAAUUUAGUGAUAUUAUGACAUUAGAAGGCUGUACAUGUUGAUACAUGAGGAUCACCCAUGUAUAGAGGAUAUAGACAAUUUU |  |  | 39.8 nM | 93.8 nM
UUACAGUACAGGUAGGAUAUGUAGGGUGGUACAUGAGGAUCACCCAUGUAUCCACCCUUCGAACGGCAGAAGGGCCCGUCACUGC | 22 nM | 15.4 nM |  | 

Sequence | apparent Kd [1] | apparent Kd [2] | apparent Kd [3] | apparent Kd [4]
UUACAUACAAAGGUACAUGAGGAUCACCCAUGUUUGUUGGGAAGAAGGGUAACAAUACUACACAUACAGGAUAUUUCACAAACA | 49 nM | 35.4 nM |  | 
UUACAUACAAAGGUACAUGAGGAUCACCCAUGUUUGUUGGGAAGAAGGGUAACAAUACUACACAUACAGGAUAUUUCACAAAUA | 48 nM | 31.3 nM |  | 
UUACCCUCAGUAAGGAUAUCUUUAUCUGCUGAUUUAGAGAAGGUACAUGAGGAUCACCCAUGUGCGAUUGGGCA |  |  | 80.3 nM | 501 nM
UUACUAUCACAGAAGGGUAGAUAGUAUAUAGAUGCAGGAUAUGUGACAUGAGGAUCACCCAUGUUUCACCGACAUGAGGAUCAC |  |  | 60.4 nM | 66.2 nM
UUACUAUCACAGAAGGGUGGAUAGUAUAUAGACGCAGGAUAUGUGACAUGAGGAUCACCCAUGUUUCACCGGCAUGAGGAUCAA |  |  | 11.4 nM | 15.3 nM
UUACUAUUGCAGAAGGCGCAAUAAUAUAUAAAGUGAGGAUAUGCAACAUGAGGAUCACCCAUGUUUCACCCAUAUGAGGAUCAC |  |  | 6.93 nM | 7.32 nM
UUACUCAUGUAAGGAUAUGCAGCCGUUUCGGCUGCAGAAGGUACUAUAAUACAUGAGGAUCACCCAUGUCUAUACAAUAAAGAC | 62.9 nM | 26 nM |  | 
UUACUCAUGUAAGGAUAUGCAGCCGUUUCGGCUGCAGAAGGUACUAUAAUACAUGAGGAUCACCCAUGUCUUUUGAAUUUAGAC | 91.4 nM | 33.3 nM |  | 
UUACUCAUGUAAGGAUAUGCAGCCGUUUCGGCUGCAGAAGGUACUAUAAUACAUGAGGAUCACCCAUGUCUUUUUAAAUUUUAC | 109 nM | 35.2 nM |  | 
UUAGAAAUGUUAGGAUAUUAAUAUUUUUUUAGUAUGAUCUACAUGAGGAUCACCCAUGUUAAUAUUAAGAAGGAACAUUUUAUU |  |  | 88.5 nM | 64 nM
UUAGAAUUGCAAGGAUAUCUAAUGUAGAUAGUAAGAGAAGGUGCUUGAUAGUUACAUGAGGAUCACCCAUGUAUUUGGGUUUAU | 395 nM | 375 nM |  | 
UUAGCAACAUGAGGAUCACCCAUGUAGGAUAUCGCUAUUGUAAUCAUGAAACAUGAUUACAAUAGCGAGAAGGACAUAUGCUAC |  |  | 11.2 nM | 12.1 nM
UUAGCAACAUGAGGAUCACCCAUGUAGGAUAUCGCUAUUGUAAUCAUGAAACAUGAUUACAAUAGCGAGAAGGACAUAUGCUAU |  |  | 10.1 nM | 11.7 nM
UUAGCAUACCGAGGAUAUUCAUAUAAUAAAUAAACAUGAGGAUCACCCAUGUGGCGAAAGCCUAGGGAGAAGGCGGAAUGCUAC | 206 nM | 26.5 nM |  | 
UUAGCGUAAGUAAGGAUAUGCUGGUCGAAAGACCAGCAGAAGGUACAUGAGGAUCACCCAUGUUGAGUUGUUGC |  |  | 20 nM | 24.3 nM
UUAGUUUUGCAAGGAUAUGUUUAUUUAUAGUUGCCUCUUACAUGAGGAUCACCCAUGUUUUACUUACAGAAGGUGCAAUGAUUU |  |  | 165 nM | 416 nM
UUAUAAAGUGUGAGGAUAUGCUGGUCCUUAGAUCAGCAGAAGGCACAUGAGGAUCACCCAUGUAAUAUAUUUUU |  |  | 38.4 nM | 185 nM
UUAUACAUGAGGAUCUCCCAUGACAUGAGGAUCACCCAUGUGCAGGAUAUACGUGAUAUAAUAUAGUAGAAGGGCAGACUAUAU |  |  | 119 nM | 130 nM
UUAUACAUUCGAGGAUAUCGGAGAGAAAUCAUUCGAGAAGGCGAUUCAUGAUGUAUUAUCCUGGACAUGAGGAUCACCCAUGUA | 79.7 nM | 68.5 nM |  | 
UUAUACGGUGAGGAUAUCUUCACUAAAGUGUGAAGAGAAGGCGCUACAUGAGGAUCACCCAUGUCUAUGGGCAG |  |  | 556 nM | 755 nM
UUAUCUCAUGAGAAGGACAUGAGGAUCACCCAUGUAGGAUAUCAUGGGUCAGAGGAAUUGAAUCUAAUGAUUCAAUUACUCUUC | 60.5 nM | 10.4 nM |  | 
UUAUCUCAUGAGAAGGACAUGAGGAUCACCCAUGUAGGAUAUCAUGGGUCAGUGGAAUUGAAUCUUCGGAUUCAAUAACUCUAC | 72.5 nM | 11.9 nM |  | 
UUAUCUUGUCAAGGAUAUGUAGUAUUGAUCUGAAAACAUGAGGAUCACCCAUGUAUAUGGUGGGAACAGAAGGUGAAUGUUGAA |  |  | 823 nM | 727 nM
UUAUGAGAGCAGGAUAUCUUAUUUUUUUUUUGUGGAGAAGGGCUGACAUGAGGAUCACCCAUGUGGUCCUAGAU |  |  | 27.9 nM | 32.9 nM
UUAUGGAUUACAGGAUAUGUUAGUUUUAAGUGUAUUGGUUAUUACUUAAUUACAGAAGGGUAUUACAUGAGGAUCACCCAUGUA | 16.4 nM | 11.8 nM |  | 
UUAUGUCGCGUAGGAUAUCAUUAGAGUUGUAAUUUAAUUGUAAUUUCGAUAUGAGAAGGACGUACACAUGAGGAUCACCCAUGU |  |  | 17.2 nM | 15.3 nM
UUAUUAAAUGUAGGAUAUGCAUAUUAUUAUUAUGCAGAAGGACAUGAGGAUCACCCAUGUAUAUUAUUAUUAUUUAUUAUUUAU |  |  | 45.7 nM | 61.7 nM
